Data reported in ChEMBL document CHEMBL3286116, “Synthesis, biological evaluation and structure-activity correlation study of a series of imidazol-based compounds as Candida albicans inhibitors” (Eur J Med Chem, 2014).
≈ marks a conversion by molar mass, not a printed value.

Experiments:
[1] = test system: Candida albicans; experiment: Antifungal activity against Candida albicans ATCC 90028 after 48 hrs by CLSI broth microdilution method; format: functional; details: ATCC 90028, 48 h
Outline: (§1)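 Yeast CLSI broth microdilution (M27-A3). Compounds dissolved in DMSO at 100× the top test concentration, then diluted as serial two-fold dilutions in RPMI 1640 to final 0.125–64. Inoculum was 1.0–1.5 × 10^3 cells mL−1, incubated at 35 °C and read for growth at 48 h. MIC is the lowest concentration giving ≥50% growth inhibition versus growth control. Reported as the median of five replicates and as the geometric mean.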

[2] = test system: Candida albicans; experiment: Antifungal activity against Candida albicans ATCC 20891 after 48 hrs by CLSI broth microdilution method; format: functional; details: ATCC 20891, 48 h; outline: as §1
[3] = test system: Candida albicans; experiment: Antifungal activity against Candida albicans PMC 1011 after 48 hrs by CLSI broth microdilution method; format: functional; details: PMC 1011, 48 h; outline: as §1
[4] = test system: Pichia kudriavzevii; experiment: Antifungal activity against Candida krusei DSM 6128 after 48 hrs by CLSI broth microdilution method; format: functional; details: DSM 6128, 48 h; outline: as §1
[5] = test system: Pichia kudriavzevii; experiment: Antifungal activity against Candida krusei PMC 0613 after 48 hrs by CLSI broth microdilution method; format: functional; details: PMC 0613, 48 h; outline: as §1
[6] = test system: Candida tropicalis; experiment: Antifungal activity against Candida tropicalis PMC 0910 after 48 hrs by CLSI broth microdilution method; format: functional; details: PMC 0910, 48 h; outline: as §1
[7] = test system: Candida tropicalis; experiment: Antifungal activity against Candida tropicalis DSM 11953 after 48 hrs by CLSI broth microdilution method; format: functional; details: DSM 11953, 48 h; outline: as §1
[8] = test system: Candida parapsilosis; experiment: Antifungal activity against Candida parapsilosis DSM 11224 after 48 hrs by CLSI broth microdilution method; format: functional; details: Lodderomyces parapsilosis, DSM 11224, 48 h; outline: as §1
[9] = test system: Candida parapsilosis; experiment: Antifungal activity against Candida parapsilosis ATCC 22019 after 48 hrs by CLSI broth microdilution method; format: functional; details: Lodderomyces parapsilosis, ATCC 22019, 48 h; outline: as §1
[10] = test system: Nakaseomyces glabratus; experiment: Antifungal activity against Candida glabrata PMC 0805 after 48 hrs by CLSI broth microdilution method; format: functional; details: PMC 0805, 48 h; outline: as §1
[11] = test system: Nakaseomyces glabratus; experiment: Antifungal activity against Candida glabrata PMC 0807 after 48 hrs by CLSI broth microdilution method; format: functional; details: PMC 0807, 48 h; outline: as §1
[12] = test system: Cryptococcus neoformans; experiment: Antifungal activity against Cryptococcus neoformans PMC 2123 after 72 hrs by CLSI broth microdilution method; format: functional; details: PMC 2123, 72 h
Outline: (§2)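 Cryptococcus neoformans tested by CLSI broth microdilution in RPMI 1640, with serial two-fold dilutions from DMSO stocks at 100× the top concentration, final 0.125–64. Inoculum was 1.0–1.5 × 10^3 cells mL−1 at 35 °C, with growth read at 72 h. MIC is the lowest concentration with ≥50% growth inhibition versus control. Median of five replicates, plus geometric mean.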

[13] = test system: Cryptococcus neoformans; experiment: Antifungal activity against Cryptococcus neoformans PMC 2136 after 72 hrs by CLSI broth microdilution method; format: functional; details: PMC 2136, 72 h; outline: as §2
[14] = test system: Cryptococcus neoformans; experiment: Antifungal activity against Cryptococcus neoformans PMC 2115 after 72 hrs by CLSI broth microdilution method; format: functional; details: PMC 2115, 72 h; outline: as §2
[15] = test system: Cryptococcus neoformans; experiment: Antifungal activity against Cryptococcus neoformans PMC 2103 after 72 hrs by CLSI broth microdilution method; format: functional; details: PMC 2103, 72 h; outline: as §2
[16] = test system: Cryptococcus neoformans; experiment: Antifungal activity against Cryptococcus neoformans PMC 2107 after 72 hrs by CLSI broth microdilution method; format: functional; details: PMC 2107, 72 h; outline: as §2
[17] = test system: Cryptococcus neoformans; experiment: Antifungal activity against Cryptococcus neoformans PMC 2102 after 72 hrs by CLSI broth microdilution method; format: functional; details: PMC 2102, 72 h; outline: as §2
[18] = test system: Cryptococcus neoformans; experiment: Antifungal activity against Cryptococcus neoformans DSM 11959 after 72 hrs by CLSI broth microdilution method; format: functional; details: DSM 11959, 72 h; outline: as §2
[19] = test system: Cryptococcus neoformans; experiment: Antifungal activity against Cryptococcus neoformans PMC 2111 after 72 hrs by CLSI broth microdilution method; format: functional; details: PMC 2111, 72 h; outline: as §2
[20] = test system: Trichophyton mentagrophytes; experiment: Antifungal activity against Trichophyton mentagrophytes DSM 4870 after 72 hrs by CLSI broth microdilution method; format: functional; details: DSM 4870, 72 h
Outline: (§3)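 Dermatophytes tested by CLSI broth microdilution for filamentous fungi (M38-A2). Serial two-fold dilutions of DMSO-dissolved compound in RPMI 1640, final 0.125–64. Inoculum was 0.4–5 × 10^4 CFU mL−1, incubated at 35 °C and read at 72 h. MIC80 is the lowest concentration giving ≥80% growth inhibition versus growth control. Median of five replicates, plus geometric mean.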

[21] = test system: Trichophyton mentagrophytes; experiment: Antifungal activity against Trichophyton mentagrophytes PMC 6515 after 72 hrs by CLSI broth microdilution method; format: functional; details: PMC 6515, 72 h; outline: as §3
[22] = test system: Trichophyton mentagrophytes; experiment: Antifungal activity against Trichophyton mentagrophytes PMC 6531 after 72 hrs by CLSI broth microdilution method; format: functional; details: PMC 6531, 72 h; outline: as §3
[23] = test system: Trichophyton mentagrophytes; experiment: Antifungal activity against Trichophyton mentagrophytes PMC 6509 after 72 hrs by CLSI broth microdilution method; format: functional; details: PMC 6509, 72 h; outline: as §3
[24] = test system: Trichophyton mentagrophytes; experiment: Antifungal activity against Trichophyton mentagrophytes PMC 6503 after 72 hrs by CLSI broth microdilution method; format: functional; details: PMC 6503, 72 h; outline: as §3
[25] = test system: Trichophyton mentagrophytes; experiment: Antifungal activity against Trichophyton mentagrophytes PMC 6552 after 72 hrs by CLSI broth microdilution method; format: functional; details: PMC 6552, 72 h; outline: as §3
[26] = test system: Nannizzia gypsea; experiment: Antifungal activity against Microsporum gypseum PMC 7303 after 72 hrs by CLSI broth microdilution method; format: functional; details: PMC 7303, 72 h; outline: as §3
[27] = test system: Nannizzia gypsea; experiment: Antifungal activity against Microsporum gypseum PMC 7331 after 72 hrs by CLSI broth microdilution method; format: functional; details: PMC 7331, 72 h; outline: as §3
[28] = test system: Nannizzia gypsea; experiment: Antifungal activity against Microsporum gypseum DSM 3824 after 72 hrs by CLSI broth microdilution method; format: functional; details: DSM 3824, 72 h; outline: as §3
[29] = test system: Candida albicans; experiment: Antifungal activity against Candida albicans PMC 1040R after 48 hrs by CLSI broth microdilution method; format: functional; outline: as §1
[30] = test system: Candida albicans; experiment: Antifungal activity against Candida albicans PMC 1041R after 48 hrs by CLSI broth microdilution method; format: functional; outline: as §1
[31] = test system: Nakaseomyces glabratus; experiment: Antifungal activity against Candida glabrata PMC 0850R after 48 hrs by CLSI broth microdilution method; format: functional; outline: as §1
[32] = test system: Nakaseomyces glabratus; experiment: Antifungal activity against Candida glabrata PMC 0851R after 48 hrs by CLSI broth microdilution method; format: functional; outline: as §1
[33] = test system: Nakaseomyces glabratus; experiment: Antifungal activity against Candida glabrata PMC 0852R after 48 hrs by CLSI broth microdilution method; format: functional; outline: as §1
[34] = test system: Nakaseomyces glabratus; experiment: Antifungal activity against Candida glabrata PMC 0853R after 48 hrs by CLSI broth microdilution method; format: functional; outline: as §1
[35] = test system: Candida albicans; experiment: Antifungal activity against Candida albicans PMC 1042R after 48 hrs by CLSI broth microdilution method; format: functional; outline: as §1
[36] = Cytotoxicity against human A549 cells after 48 hrs by MTT assay; format: cell-based
Outline: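 A549 cells (ATCC CCL-185) seeded at 2 × 10^4/well in phenol-red-free RPMI 1640 with 10% FBS, L-glutamine, penicillin and streptomycin, at 37 °C and 5% CO2. Exposed 48 h to DMSO-dissolved compounds (final 16–256; at least five concentrations, triplicate). MTT added for 3–4 h, crystals solubilized, OD read at 570 nm. CC50 taken versus the DMSO control. Mean ± SD of two independent experiments.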

[37] = test system: Candida albicans; experiment: Antifungal activity against Candida albicans ATCC 24433 after 48 hrs by CLSI broth microdilution method; format: functional; details: ATCC 24433, 48 h; outline: as §1
[38] = test system: Candida albicans; experiment: Antifungal activity against Candida albicans ATCC 3153 after 48 hrs by CLSI broth microdilution method; format: functional; details: ATCC 3153, 48 h; outline: as §1
[39] = test system: Candida albicans; experiment: Antifungal activity against Candida albicans ATCC 10231 after 48 hrs by CLSI broth microdilution method; format: functional; details: ATCC 10231, 48 h; outline: as §1
[40] = test system: Candida albicans; experiment: Antifungal activity against Candida albicans ATCC 76615 after 48 hrs by CLSI broth microdilution method; format: functional; details: ATCC 76615, 48 h; outline: as §1
[41] = test system: Candida albicans; experiment: Antifungal activity against Candida albicans ATCC 10261 after 48 hrs by CLSI broth microdilution method; format: functional; details: ATCC 10261, 48 h; outline: as §1

MIC50 [1]: 0.5 µg/mL (≈ 1.12 µM)
MIC50 [2]: 0.5 µg/mL (≈ 1.12 µM)
MIC50 [3]: 0.25 µg/mL (≈ 0.561 µM)
MIC50 [4]: 4 µg/mL (≈ 8.98 µM)
MIC50 [5]: 1 µg/mL (≈ 2.25 µM)
MIC50 [6]: 4 µg/mL (≈ 8.98 µM)
MIC50 [7]: 4 µg/mL (≈ 8.98 µM)
MIC50 [8]: 1 µg/mL (≈ 2.25 µM)
MIC50 [9]: 1 µg/mL (≈ 2.25 µM)
MIC50 [10]: 1 µg/mL (≈ 2.25 µM)
MIC50 [11]: 8 µg/mL (≈ 18 µM)
MIC50 [12]: 4 µg/mL (≈ 8.98 µM)
MIC50 [13]: 4 µg/mL (≈ 8.98 µM)
MIC50 [14]: 4 µg/mL (≈ 8.98 µM)
MIC50 [15]: 4 µg/mL (≈ 8.98 µM)
MIC50 [16]: 4 µg/mL (≈ 8.98 µM)
MIC50 [17]: 4 µg/mL (≈ 8.98 µM)
MIC50 [18]: 2 µg/mL (≈ 4.49 µM)
MIC50 [19]: 2 µg/mL (≈ 4.49 µM)
MIC80 [20]: 8 µg/mL (≈ 18 µM)
MIC80 [21]: 4 µg/mL (≈ 8.98 µM)
MIC80 [22]: 8 µg/mL (≈ 18 µM)
MIC80 [23]: 8 µg/mL (≈ 18 µM)
MIC80 [24]: 2 µg/mL (≈ 4.49 µM)
MIC80 [25]: 1 µg/mL (≈ 2.25 µM)
MIC80 [26]: 2 µg/mL (≈ 4.49 µM)
MIC80 [27]: 2 µg/mL (≈ 4.49 µM)
MIC80 [28]: 8 µg/mL (≈ 18 µM)
MIC50 [29]: 32 µg/mL (≈ 71.9 µM)
MIC50 [30]: 8 µg/mL (≈ 18 µM)
MIC50 [31]: 8 µg/mL (≈ 18 µM)
MIC50 [32]: 8 µg/mL (≈ 18 µM)
MIC50 [33]: 4 µg/mL (≈ 8.98 µM)
MIC50 [34]: 4 µg/mL (≈ 8.98 µM)
MIC50 [35]: 4 µg/mL (≈ 8.98 µM)
MIC50 [37]: 1 µg/mL (≈ 2.25 µM)
MIC50 [38]: 0.5 µg/mL (≈ 1.12 µM)
MIC50 [39]: 0.5 µg/mL (≈ 1.12 µM)
MIC50 [40]: 2 µg/mL (≈ 4.49 µM)
MIC50 [41]: 0.5 µg/mL (≈ 1.12 µM)
SMILES: O=C(OC(Cn1ccnc1)c1ccc(Cl)cc1)N1CCN(c2ccc(Cl)cc2)CC1 (stereo unspecified)
CC50 at 48 h [36]: 82.2 µg/mL (≈ 185 µM)
